Laboratory results: ChEMBL document CHEMBL2062453, “Lead optimization through VLAK protocol: new annelated pyrrolo-pyrimidine derivatives as antitumor agents” (2012)

Columns and labels:
Format in all cases: functional
HCC 2998 = experiment: Cytotoxicity against human HCC2998 cells after 48 hrs by SRB assay; settings: HCC 2998, 48 h
Procedure, shortened: (§1)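 NCI 60-cell five-dose screen. Cells grown in RPMI 1640 with 5% FBS and 2 mM glutamine, plated at 5000–40,000 cells/well, and preincubated 24 h at 37 °C in 5% CO2. Time-zero plates fixed with TCA. Five serial dilutions of DMSO stock added, then 48 h exposure. TCA fixation, 0.4% SRB staining, absorbance read at 515 nm. GI50 from [(Ti−Tz)/(C−Tz)]×100 = 50.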

HL-60(TB) = experiment: Cytotoxicity against human HL-60(TB) cells after 48 hrs by SRB assay; settings: HL-60, 48 h
Procedure, shortened: (§2)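 NCI 60-line five-dose screen. Cells are grown in RPMI 1640 with 5% FBS and 2 mM glutamine, plated at 5000–40,000 cells/well, and preincubated 24 h at 37 °C in 5% CO2. Compound is dissolved in DMSO and given at five concentrations (10-fold or ½-log dilutions) for 48 h. Cells are TCA-fixed (HL-60(TB), suspension: 16% final; HOP92, adherent: 10% final), SRB-stained and read at 515 nm. GI50 comes from [(Ti−Tz)/(C−Tz)]×100 = 50.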

NCI/ADR-RES = experiment: Cytotoxicity against human NCI/ADR-RES cells after 48 hrs by SRB assay
Procedure, shortened: (§3)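 Five-dose screen, 10-fold or ½-log dilutions, compound stock in DMSO. Cells were in RPMI 1640 with 5% FBS and 2 mM glutamine at 5000–40,000 cells/well, preincubated 24 h, 37 °C, 5% CO₂, with a time-zero plate TCA-fixed. After 48 h drug exposure, cells were TCA-fixed and stained with 0.4% SRB, read at 515 nm. GI50, TGI and LC50 were derived from time-zero, control and test absorbances.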

T47D = experiment: Cytotoxicity against human T47D cells after 48 hrs by SRB assay
Procedure, shortened: (§4)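 NCI 60-panel five-dose screen. Cells in RPMI 1640 with 5% FBS and 2 mM glutamine, plated at 5000–40,000 cells/well and preincubated 24 h at 37 °C under 5% CO2. Five 10-fold or half-log dilutions were added from a DMSO stock for 48 h. Cells were TCA-fixed (SR settled cells: 16% final), SRB-stained and read at 515 nm. GI50 was taken where (Ti−Tz)/(C−Tz)×100 = 50.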

786-0 = experiment: Cytotoxicity against human 786-0 cells after 48 hrs by SRB assay; settings: 786-0, 48 h; procedure, shortened: as §1
ACHN = experiment: Cytotoxicity against human ACHN cells after 48 hrs by SRB assay; procedure, shortened: as §1
SK-MEL-28 = experiment: Cytotoxicity against human SK-MEL-28 cells after 48 hrs by SRB assay; settings: SK-MEL-28, 48 h; procedure, shortened: as §3
SK-MEL-2 = experiment: Cytotoxicity against human SK-MEL-2 cells after 48 hrs by SRB assay; settings: SK-MEL-2, 48 h; procedure, shortened: as §3
RPMI-8226 = experiment: Cytotoxicity against human RPMI8226 cells after 48 hrs by SRB assay; settings: RPMI-8226, 48 h; procedure, shortened: as §3
SNB-19 = experiment: Cytotoxicity against human SNB19 cells after 48 hrs by SRB assay; settings: SNB-19, 48 h; procedure, shortened: as §3
SN12C = experiment: Cytotoxicity against human SN12C cells after 48 hrs by SRB assay; procedure, shortened: as §3
NCI-H460 = experiment: Cytotoxicity against human NCI-H460 cells after 48 hrs by SRB assay; settings: NCI-H460, 48 h; procedure, shortened: as §3
MOLT-4 = experiment: Cytotoxicity against human MOLT4 cells after 48 hrs by SRB assay; settings: MOLT-4, 48 h; procedure, shortened: as §3
OVCAR-5 = experiment: Cytotoxicity against human OVCAR5 cells after 48 hrs by SRB assay; settings: OVCAR-5, 48 h; procedure, shortened: as §3
HOP-92 = experiment: Cytotoxicity against human HOP92 cells after 48 hrs by SRB assay; settings: HOP-92, 48 h; procedure, shortened: as §2
HCT-116 = experiment: Cytotoxicity against human HCT116 cells after 48 hrs by SRB assay; settings: HCT-116, 48 h; procedure, shortened: as §1
CCRF-CEM = experiment: Cytotoxicity against human CCRF-CEM cells after 48 hrs by SRB assay; procedure, shortened: as §1
MDA-MB-468 = experiment: Cytotoxicity against human MDA-MB-468 cells after 48 hrs by SRB assay; settings: MDA-MB-468, 48 h; procedure, shortened: as §3
COLO 205 = experiment: Cytotoxicity against human COLO205 cells after 48 hrs by SRB assay; settings: COLO 205, 48 h; procedure, shortened: as §1
A549 = experiment: Cytotoxicity against human A549 cells after 48 hrs by SRB assay; settings: A549, 48 h; procedure, shortened: as §1
PC-3 = experiment: Cytotoxicity against human PC3 cells after 48 hrs by SRB assay; settings: PC-3, 48 h; procedure, shortened: as §3
U-251 = experiment: Cytotoxicity against human U251 cells after 48 hrs by SRB assay; settings: U-251, 48 h; procedure, shortened: as §4
HT-29 = experiment: Cytotoxicity against human HT-29 cells after 48 hrs by SRB assay; settings: HT-29, 48 h; procedure, shortened: as §1
MDA-MB-435 = experiment: Cytotoxicity against human MDA-MB-435 cells after 48 hrs by SRB assay; settings: MDA-MB-435, 48 h; procedure, shortened: as §1
LOX IMVI = experiment: Cytotoxicity against human LOXIMVI cells after 48 hrs by SRB assay; procedure, shortened: as §1
[1] = read-out: pLC50 (the source's name) (converted)

`CSC1=Nc2c(c(C)c(-c3ccccc3)n2CCCN2CCCCC2)C2=NC(=O)CC(C)N12` (stereo not drawn) showed a GI50 (HCC 2998) of 3.24 µM, an LC50 (HCC 2998) of 61.7 µM and a TGI (HCC 2998; read-out: pTGI (converted)) of 16.2 µM. The GI50 (HL-60(TB)) was 1.82 µM, the CC50 (HL-60(TB); [1]) was 8.32 µM and the TGI (HL-60(TB); read-out: pTGI (converted)) was 3.89 µM. It also gave a GI50 (NCI/ADR-RES) of 17 µM, an LC50 (NCI/ADR-RES) greater than 100 µM and a TGI (NCI/ADR-RES; read-out: pTGI (converted)) of 74.1 µM. For the same compound, the GI50 (T47D) was 2 µM, the LC50 (T47D) was greater than 100 µM and the TGI (T47D; read-out: pTGI (converted)) was 7.59 µM. It also gave a GI50 (786-0) of 3.55 µM, an LC50 (786-0) greater than 100 µM and a TGI (786-0; read-out: pTGI (converted)) of 47.9 µM. For the same compound, the GI50 (ACHN) was 3.02 µM, the CC50 (ACHN; [1]) was greater than 100 µM and the TGI (ACHN; read-out: pTGI (converted)) was 22.4 µM. The GI50 (SK-MEL-28) was 2.88 µM, the LC50 (SK-MEL-28) was 36.3 µM and the TGI (SK-MEL-28; read-out: pTGI (converted)) was 13.2 µM. The GI50 (SK-MEL-2) was 2.14 µM, the LC50 (SK-MEL-2) was 20.9 µM and the TGI (SK-MEL-2; read-out: pTGI (converted)) was 5.25 µM. The GI50 (RPMI-8226) was 0.166 µM, the LC50 (RPMI-8226) was 4.27 µM and the TGI (RPMI-8226; read-out: pTGI (converted)) was 1.2 µM. The GI50 (SNB-19) was 2.95 µM, the LC50 (SNB-19) was greater than 100 µM and the TGI (SNB-19; read-out: pTGI (converted)) was greater than 100 µM. It also gave a GI50 (SN12C) of 2.29 µM, an LC50 (SN12C) greater than 100 µM and a TGI (SN12C; read-out: pTGI (converted)) of 10.7 µM. The GI50 (NCI-H460) was 3.24 µM, the LC50 (NCI-H460) was 67.6 µM and the TGI (NCI-H460; read-out: pTGI (converted)) was 12 µM. It also gave a GI50 (MOLT-4) of 2 µM, an LC50 (MOLT-4) of 20.4 µM and a TGI (MOLT-4; read-out: pTGI (converted)) of 5.13 µM. For the same compound, the GI50 (OVCAR-5) was 19.1 µM, the LC50 (OVCAR-5) was greater than 100 µM and the TGI (OVCAR-5; read-out: pTGI (converted)) was greater than 100 µM. The LC50 (HOP-92) was greater than 100 µM, the GI50 (HCT-116) was 2.4 µM and the LC50 (HCT-116) was greater than 100 µM. It also gave a TGI (HCT-116; read-out: pTGI (converted)) greater than 100 µM, a GI50 (CCRF-CEM) of 2.69 µM and an LC50 (CCRF-CEM) greater than 100 µM. The TGI (CCRF-CEM; read-out: pTGI (converted)) was 12 µM, the GI50 (MDA-MB-468) was 2.69 µM and the LC50 (MDA-MB-468) was greater than 100 µM. The TGI (MDA-MB-468; read-out: pTGI (converted)) was 10 µM, the GI50 (COLO 205) was 1.26 µM and the LC50 (COLO 205) was 5.01 µM. For the same compound, the TGI (COLO 205; read-out: pTGI (converted)) was 2.51 µM, the GI50 (A549) was 2.95 µM and the LC50 (A549) was 79.4 µM. It also gave a TGI (A549; read-out: pTGI (converted)) of 10.7 µM, a GI50 (PC-3) of 1.38 µM and an LC50 (PC-3) of 9.12 µM. It also gave a TGI (PC-3; read-out: pTGI (converted)) of 3.55 µM, a GI50 (U-251) of 2.45 µM and an LC50 (U-251) of 33.9 µM. The TGI (U-251; read-out: pTGI (converted)) was 11.2 µM, the GI50 (HT-29) was 1.62 µM and the LC50 (HT-29) was greater than 100 µM. The TGI (HT-29; read-out: pTGI (converted)) was 7.24 µM, the GI50 (MDA-MB-435) was 2.88 µM and the LC50 (MDA-MB-435) was 58.9 µM. It also gave a TGI (MDA-MB-435; read-out: pTGI (converted)) of 10.5 µM, a GI50 (LOX IMVI) of 3.02 µM and an LC50 (LOX IMVI) of 35.5 µM. It also gave a TGI (LOX IMVI; read-out: pTGI (converted)) of 12.9 µM.
